“Also recorded” adds a separate entry of the source.
How the values were obtained:
TRPC5:C5 = conditions: read-out: TRPC5:C5 IC50; cited from earlier work
TRPC4:C4 [1] = conditions: read-out: TRPC4:C4 IC50; cited from earlier work
[2] = cited from earlier work
TRPC5-SYFP2 = target: T1, TRPC5-SYFP2 (Homo sapiens, UniProt Q9UL62); assay: Competition photoaffinity labelling; type: binding; conditions: Pico145 10 μM pre-treatment; 300 nM Pico145-DAAlk 5
T1 sequence (Q9UL62 1-973): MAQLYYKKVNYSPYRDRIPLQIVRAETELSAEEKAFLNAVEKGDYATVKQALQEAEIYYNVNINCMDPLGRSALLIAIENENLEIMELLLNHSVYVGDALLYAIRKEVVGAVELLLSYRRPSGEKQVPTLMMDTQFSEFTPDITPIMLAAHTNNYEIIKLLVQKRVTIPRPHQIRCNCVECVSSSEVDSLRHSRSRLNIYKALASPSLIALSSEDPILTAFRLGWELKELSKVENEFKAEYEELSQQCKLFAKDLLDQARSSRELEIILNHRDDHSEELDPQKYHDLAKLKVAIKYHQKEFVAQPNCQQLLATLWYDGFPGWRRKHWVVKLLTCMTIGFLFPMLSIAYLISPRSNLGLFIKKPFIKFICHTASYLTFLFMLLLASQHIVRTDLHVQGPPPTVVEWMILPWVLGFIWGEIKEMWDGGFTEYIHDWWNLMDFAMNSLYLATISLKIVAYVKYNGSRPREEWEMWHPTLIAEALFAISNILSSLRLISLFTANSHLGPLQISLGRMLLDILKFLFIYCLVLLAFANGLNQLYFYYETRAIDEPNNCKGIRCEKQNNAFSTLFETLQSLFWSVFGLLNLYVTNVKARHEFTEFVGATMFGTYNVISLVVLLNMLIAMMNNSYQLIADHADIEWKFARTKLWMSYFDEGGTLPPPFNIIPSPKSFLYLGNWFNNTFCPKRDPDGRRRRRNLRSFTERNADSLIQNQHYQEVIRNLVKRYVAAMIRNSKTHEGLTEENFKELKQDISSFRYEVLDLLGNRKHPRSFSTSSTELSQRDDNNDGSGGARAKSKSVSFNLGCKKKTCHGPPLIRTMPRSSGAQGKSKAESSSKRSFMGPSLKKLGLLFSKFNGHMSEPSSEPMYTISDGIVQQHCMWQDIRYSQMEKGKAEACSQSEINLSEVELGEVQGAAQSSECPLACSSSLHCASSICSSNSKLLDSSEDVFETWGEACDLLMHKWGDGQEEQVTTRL
Summary of the method: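 Tetracycline-induced (1 μg ml−1, 24 h) cells in SBS pre-treated 30 min at 37 °C with test compound or DMSO, then 30 min at 37 °C with 300 nM diazirine-alkyne probe plus competitor. Streptavidin-HRP/anti-GFP blots; biotin/GFP densitometry versus probe-only control; n = 3; one-way ANOVA, Dunnett.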

TRPC4:C4 [3] = target: T2, TRPC4:C4 (Homo sapiens, UniProt Q9UBN4); conditions: read-out: TRPC4:C4 IC50; 10 nM EA was used as activator; cited from earlier work
T2 sequence (Q9UBN4 1-893 isoform Q9UBN4-2): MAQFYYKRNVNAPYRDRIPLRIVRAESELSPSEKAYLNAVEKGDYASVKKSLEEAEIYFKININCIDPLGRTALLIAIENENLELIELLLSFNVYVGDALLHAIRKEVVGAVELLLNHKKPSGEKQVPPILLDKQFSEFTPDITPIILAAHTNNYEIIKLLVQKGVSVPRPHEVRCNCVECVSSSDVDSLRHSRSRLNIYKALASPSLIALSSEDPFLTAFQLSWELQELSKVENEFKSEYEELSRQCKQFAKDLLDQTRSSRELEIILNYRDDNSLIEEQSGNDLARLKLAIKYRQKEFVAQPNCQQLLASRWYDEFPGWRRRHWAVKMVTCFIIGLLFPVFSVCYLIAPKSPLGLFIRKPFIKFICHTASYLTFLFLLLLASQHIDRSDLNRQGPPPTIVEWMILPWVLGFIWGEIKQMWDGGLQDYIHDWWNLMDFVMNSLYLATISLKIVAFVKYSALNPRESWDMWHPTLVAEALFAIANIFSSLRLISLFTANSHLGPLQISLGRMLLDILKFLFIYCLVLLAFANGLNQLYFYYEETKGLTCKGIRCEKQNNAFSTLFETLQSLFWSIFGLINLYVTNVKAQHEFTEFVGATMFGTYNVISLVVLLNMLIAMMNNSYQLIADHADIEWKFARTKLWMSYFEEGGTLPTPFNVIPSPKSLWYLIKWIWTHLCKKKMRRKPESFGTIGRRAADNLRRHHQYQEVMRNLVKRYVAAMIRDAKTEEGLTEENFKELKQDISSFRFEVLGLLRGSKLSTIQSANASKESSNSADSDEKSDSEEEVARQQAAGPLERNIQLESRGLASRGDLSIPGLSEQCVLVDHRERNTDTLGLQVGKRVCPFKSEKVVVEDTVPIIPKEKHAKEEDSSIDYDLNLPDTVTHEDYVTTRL

TRPC4-C1 = TRPC4-C1 (Homo sapiens, UniProt P48995+Q9UBN4); conditions: read-out: TRPC4-C1 IC50; 10 nM EA was used as activator; cited from earlier work
Sequence of TRPC4-C1 (P48995 whole entry, one chain of several): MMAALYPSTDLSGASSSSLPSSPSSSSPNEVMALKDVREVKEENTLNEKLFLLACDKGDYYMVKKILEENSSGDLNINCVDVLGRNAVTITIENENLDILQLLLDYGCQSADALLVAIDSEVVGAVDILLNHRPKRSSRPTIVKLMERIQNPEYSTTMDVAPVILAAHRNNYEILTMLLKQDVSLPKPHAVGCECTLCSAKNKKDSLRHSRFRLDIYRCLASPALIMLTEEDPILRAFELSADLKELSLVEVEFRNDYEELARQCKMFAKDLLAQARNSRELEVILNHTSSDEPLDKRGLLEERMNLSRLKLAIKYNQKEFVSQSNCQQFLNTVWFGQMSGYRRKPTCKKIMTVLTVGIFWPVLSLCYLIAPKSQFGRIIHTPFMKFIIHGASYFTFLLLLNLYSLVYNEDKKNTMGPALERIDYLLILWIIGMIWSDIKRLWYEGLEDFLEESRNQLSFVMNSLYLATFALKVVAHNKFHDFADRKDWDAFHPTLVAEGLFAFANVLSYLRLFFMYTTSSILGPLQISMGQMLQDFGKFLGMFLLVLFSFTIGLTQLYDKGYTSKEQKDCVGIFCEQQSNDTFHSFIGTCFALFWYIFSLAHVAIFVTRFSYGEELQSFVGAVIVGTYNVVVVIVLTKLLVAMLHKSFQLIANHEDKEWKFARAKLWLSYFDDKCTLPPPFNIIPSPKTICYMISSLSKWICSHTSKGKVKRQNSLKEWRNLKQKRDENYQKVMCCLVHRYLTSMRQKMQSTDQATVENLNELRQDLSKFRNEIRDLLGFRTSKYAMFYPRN

| Compound | IC50 (TRPC5:C5) [nM] | IC50 (TRPC4:C4 [1]) [nM] | Oral bioavailability [2] | Effect on TRPC5 photoaffinity labelling with Pico145-DAAlk 5 (TRPC5-SYFP2) | IC50 (TRPC4:C4 [3]) [nM] | IC50 (TRPC4-C1) [nM] |
| --- | --- | --- | --- | --- | --- | --- |
| O=C1CN(c2cn[nH]c(=O)c2Cl)CCN1Cc1ccccc1C(F)(F)F [GFB-8438] | 180 to 280 | 290 |  |  |  |  |
| Cn1c(=O)n(CCCO)c(=O)c2c1nc(Oc1cccc(OC(F)(F)F)c1)n2Cc1ccc(Cl)cc1 [Pico145 1] |  |  | orally bioavailable | inhibition of TRPC5 labelling; also recorded: inhibits photoaffinity labelling | 0.35 | 0.03 |

Reference: paper PMC10655067 (RSC Chemical Biology, 2020)
